Measurements gathered from unrelated publications.
Mode: inhibitor
rep main protease: Replicase polyprotein 1ab, main protease (rep, Severe acute respiratory syndrome coronavirus 2, UniProt P0DTD1)
rep methyltransferase: Replicase polyprotein 1ab, methyltransferase (rep, Severe acute respiratory syndrome coronavirus 2, UniProt P0DTD1)

SMILES	target	effect on	technique	IC50 [µM]
[2H]C([2H])([2H])n1ncc2cc(/N=c3\[nH]c(=O)n(Cc4ncn(C)n4)c(=O)n3Cc3cc(F)c(F)cc3F)c(Cl)cc21	rep main protease	enzyme activity	FRET	3.53
COc1cc(CC2NCCc3cc(O)c(O)cc32)cc(OC)c1OC (stereo not drawn)	rep main protease	enzyme activity		> 20
CN(C(=O)[C@H](Cc1ccccc1)NC(=O)[C@@H](NC(=O)OCc1ccccc1)C(C)(C)C)N(C#N)CCC(N)=O	rep main protease	enzyme activity		0.236
CC(C)c1cccc(NC(=O)C2CC(=O)Nc3ccccc32)c1 (stereo not drawn)	rep main protease	enzyme activity		3.72
Cc1ccc(-c2nc(N3CCN(C)CC3)s[n+]2-c2ccccc2)cc1	rep main protease	enzyme activity		0.534
COc1ccc(-c2csc(C3=C(O)CN(/N=C/c4c[nH]c5ccccc45)C3=N)n2)cc1	rep methyltransferase	enzyme activity		42.9
Cc1nn(-c2ccc(Cl)cc2)c2c1C(c1ccc(Cl)c(Cl)c1)C(C#N)=C(N)O2 (stereo not drawn)	rep main protease	enzyme activity		100
CCOc1nc2cccc(C(=O)OC(C)OC(=O)OC3CCCCC3)c2n1Cc1ccc(-c2ccccc2-c2nnn[nH]2)cc1 (stereo not drawn)	rep methyltransferase	enzyme activity		41.6
CN(C)[C@@H]1C(O)=C(C(N)=O)C(=O)[C@@]2(O)C(O)=C3C(=O)c4c(O)cccc4[C@@](C)(O)[C@H]3[C@H](O)[C@@H]12	rep main protease	enzyme activity in cells		> 60
CN(C)S(=O)(=O)c1cccc(-n2sc3ccccc3c2=O)c1	rep main protease	enzyme activity		0.02
COC(=O)N[C@H](C(=O)N[C@@H](Cc1ccccc1)[C@@H](O)CN(Cc1ccc(-c2ccccn2)cc1)NC(=O)[C@@H](NC(=O)OC)C(C)(C)C)C(C)(C)C	rep main protease	enzyme activity in cells		> 60
CC(=O)N[C@@H](CS)C(=O)O	rep main protease	enzyme activity		> 450
COc1cc(Br)cc(C=NN2C(=O)c3ccccc3NC2c2cc(Br)cc(OC)c2O)c1O (stereo not drawn)	rep main protease	enzyme activity in cells		> 40
CCn1c(-c2nonc2N)nc2cnc(Oc3cccc(NC(=O)c4ccc(OCCN5CCOCC5)cc4)c3)cc21	rep main protease	enzyme activity		> 20
COc1ccc2nc(NC(=O)CSc3nc4ccccc4c4nnnn34)sc2c1	rep methyltransferase	enzyme activity		44.8
Oc1ccc2ccccc2c1SSc1c(O)ccc2ccccc12	rep main protease	enzyme activity		0.5
CC(=O)[C@]1(O)Cc2c(O)c3c(c(O)c2[C@@H](O[C@H]2C[C@H](N)[C@H](O)[C@H](C)O2)C1)C(=O)c1ccccc1C3=O	rep methyltransferase	enzyme activity		38.5
Oc1cc(O)c2c(c1)O[C@H](c1ccc(O)c(O)c1)[C@H](O)C2	rep main protease	enzyme activity		0.05
CC(Cc1ccc(O)c(O)c1)C(C)Cc1ccc(O)c(O)c1 (stereo not drawn)	rep methyltransferase	enzyme activity		10.3
O=C(NCCCNc1nc(Nc2cccc(NC(=O)N3CCCC3)c2)ncc1I)c1cccs1	rep main protease	enzyme activity		8.7
COC(=O)c1c(NC(=O)c2cc3ccccc3o2)sc(C)c1C	rep methyltransferase	enzyme activity		22.8
COc1ncc(-c2ccc3nccc(-c4ccnnc4)c3c2)cc1NS(=O)(=O)c1ccc(F)cc1F	rep main protease	enzyme activity		> 20
O=c1oc2c(O)c(O)cc3c(=O)oc4c(O)c(O)cc1c4c23	rep methyltransferase	enzyme activity		22.9
CC(C)[C@H](NC(=O)[C@H](CCCNC(=N)N)NC(=O)N[C@@H](Cc1ccccc1)C(=O)O)C(=O)N[C@H](C=O)CCCNC(=N)N	rep main protease	enzyme activity	FRET	48.6
